From ChEMBL document CHEMBL2380292, “Discovery of SAR184841, a potent and long-lasting inhibitor of 11β-hydroxysteroid dehydrogenase type 1, active in a physiopathological animal model of T2D” (Bioorg Med Chem Lett, 2013) come the findings set out here.

Some results are limits rather than exact numbers.

What is called inhibition in vivo is the relative decrease from the control value, in per cent. Higher therefore signals a response far below the control. A word on the IC50: it is the concentration that gives 50% inhibition.

Data set [1] can be described thus: Permeability across human Caco2 cells. In kind it is ADME, cell-based. Conditions: Caco-2, read-out: permeability. The procedure, abridged:
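Permeability was measured with the compound alone and in the presence of the P-gp inhibitor elacridar, and expressed in 10^-7 cm/s.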

Data set [2] deals with Mus musculus. The experiment in a line: Ex vivo inhibition of 11beta-HSD1 in C57Bl/6J mouse subcutaneous fat at 30 mg/kg, po after 16 hrs. In kind it is functional. The procedure, abridged:
(§1)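 Mice given a single oral dose as a suspension in Tween 80/0.6% methylcellulose (0.5/99.5, v/v) at 10 mL/kg. At 2 h or 16 h post-dose, animals were killed by cervical dislocation and 50 mg liver and 200 mg subcutaneous fat were taken for 11β-HSD1 activity. Reactions were stopped with HCl 1 N/methanol (1/1). 3H-cortisone and 3H-cortisol were quantified by HPLC with flow scintillation detection.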

Data set [3] concerns Mus musculus. The experiment in a line: Ex vivo inhibition of 11beta-HSD1 in C57Bl/6J mouse liver at 30 mg/kg, po after 16 hrs. In kind it is functional. The procedure, abridged:
as §1

The target in a further data set is Cytochrome P450 3A4 (Homo sapiens, UniProt P08684). The experiment in a line: Inhibition of CYP3A4 (unknown origin). In kind it is ADME.
Sequence of Cytochrome P450 3A4 (P08684 whole entry): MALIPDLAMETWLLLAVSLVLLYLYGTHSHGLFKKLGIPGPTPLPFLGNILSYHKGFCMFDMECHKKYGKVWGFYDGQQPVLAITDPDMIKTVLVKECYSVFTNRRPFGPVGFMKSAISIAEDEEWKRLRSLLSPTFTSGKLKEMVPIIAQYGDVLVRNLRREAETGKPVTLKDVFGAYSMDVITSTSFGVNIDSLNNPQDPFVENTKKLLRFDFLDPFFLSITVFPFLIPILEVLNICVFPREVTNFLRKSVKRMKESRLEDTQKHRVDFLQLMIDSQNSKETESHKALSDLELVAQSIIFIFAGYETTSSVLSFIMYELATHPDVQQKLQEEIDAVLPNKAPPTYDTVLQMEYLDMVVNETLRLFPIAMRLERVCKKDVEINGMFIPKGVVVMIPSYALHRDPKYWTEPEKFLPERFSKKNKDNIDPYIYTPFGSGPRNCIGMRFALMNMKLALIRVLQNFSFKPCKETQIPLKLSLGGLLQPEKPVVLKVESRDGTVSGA
Data set [4] deals with Liver microsomes. The experiment in a line: Metabolic stability in rat liver microsomes. In kind it is ADME, Microsome.
The subject of data set [5] is Liver microsomes. The experiment in a line: Metabolic stability in human liver microsomes. In kind it is ADME, Microsome.
Another data set relates to Liver. The experiment in a line: Metabolic stability in mouse liver microsomes. In kind it is ADME, Microsome. Background: Liver microsomes are vesicles of endoplasmic reticulum, rich in cytochrome P450 enzymes.
For data set [6], the target named is 11-beta-hydroxysteroid dehydrogenase 1 (Mus musculus, UniProt P50172). The experiment in a line: Inhibition of mouse recombinant 11beta-HSD1 by scintillation proximity assay.
Sequence of 11-beta-hydroxysteroid dehydrogenase 1 (Mus musculus, UniProt P50172) (P50172 whole entry): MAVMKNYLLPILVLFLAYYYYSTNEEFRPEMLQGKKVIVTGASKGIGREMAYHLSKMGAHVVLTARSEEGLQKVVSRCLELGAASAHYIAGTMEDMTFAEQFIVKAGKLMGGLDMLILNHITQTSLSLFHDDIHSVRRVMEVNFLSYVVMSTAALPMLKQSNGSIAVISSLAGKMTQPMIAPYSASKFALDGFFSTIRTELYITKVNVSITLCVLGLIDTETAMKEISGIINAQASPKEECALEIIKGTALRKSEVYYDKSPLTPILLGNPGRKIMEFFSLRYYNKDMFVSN
Data set [7] deals with 11-beta-hydroxysteroid dehydrogenase 1 (Rattus norvegicus, UniProt P16232). The experiment in a line: Inhibition of rat 11beta-HSD1.
Sequence of 11-beta-hydroxysteroid dehydrogenase 1 (Rattus norvegicus, UniProt P16232) (P16232 whole entry): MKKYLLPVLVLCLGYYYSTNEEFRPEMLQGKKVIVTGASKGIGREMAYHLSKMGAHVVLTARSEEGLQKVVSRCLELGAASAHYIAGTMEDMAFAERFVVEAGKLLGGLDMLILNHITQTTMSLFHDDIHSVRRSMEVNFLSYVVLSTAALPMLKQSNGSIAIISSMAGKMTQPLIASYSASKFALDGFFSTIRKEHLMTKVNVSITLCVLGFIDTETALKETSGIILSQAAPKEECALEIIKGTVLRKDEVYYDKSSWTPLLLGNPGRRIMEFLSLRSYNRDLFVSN
The subject of data set [8] is Mus musculus. The experiment in a line: Ex vivo inhibition of 11beta-HSD1 in C57Bl/6J mouse subcutaneous fat at 3 mg/kg, po after 16 hrs. In kind it is functional. The procedure, abridged:
as §1

The subject of data set [9] is Mus musculus. The experiment in a line: Ex vivo inhibition of 11beta-HSD1 in C57Bl/6J mouse liver at 3 mg/kg, po after 16 hrs. In kind it is functional. The procedure, abridged: as §1
Data set [10] concerns the target T1, 11-beta-hydroxysteroid dehydrogenase type 2 (Homo sapiens, UniProt P80365).
T1 sequence (P80365 whole entry): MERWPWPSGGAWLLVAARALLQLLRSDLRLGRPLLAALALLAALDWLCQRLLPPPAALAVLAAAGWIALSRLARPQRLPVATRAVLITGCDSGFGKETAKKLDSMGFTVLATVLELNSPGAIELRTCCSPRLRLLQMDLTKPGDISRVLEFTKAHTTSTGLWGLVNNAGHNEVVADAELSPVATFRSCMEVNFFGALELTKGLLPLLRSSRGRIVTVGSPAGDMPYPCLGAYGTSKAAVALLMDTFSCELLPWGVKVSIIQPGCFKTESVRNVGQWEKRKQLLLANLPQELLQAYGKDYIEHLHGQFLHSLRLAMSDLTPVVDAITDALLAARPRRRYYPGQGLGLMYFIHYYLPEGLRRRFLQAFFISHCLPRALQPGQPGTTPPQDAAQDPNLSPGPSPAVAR
The experiment in a line: Inhibition of human 11beta-HSD2.

Data set [11] relates to Mus musculus. The experiment in a line: Ex vivo inhibition of 11beta-HSD1 in C57Bl/6J mouse subcutaneous fat at 30 mg/kg, os after 2 hrs. In kind it is functional. The conditions noted are these: sc. The procedure, abridged:
as §1

In data set [12] the test system is Mus musculus. The experiment in a line: Ex vivo inhibition of 11beta-HSD1 in C57Bl/6J mouse liver at 30 mg/kg, os after 2 hrs. In kind it is functional. The procedure, abridged:
as §1

In data set [13] the test system is Mus musculus. The experiment in a line: Ex vivo inhibition of 11beta-HSD1 in C57Bl/6J mouse subcutaneous fat at 10 mg/kg, os after 2 hrs. In kind it is functional. Conditions: sc. The procedure, abridged: as §1
Data set [14] has as its system Mus musculus. The experiment in a line: Ex vivo inhibition of 11beta-HSD1 in C57Bl/6J mouse liver at 10 mg/kg, os after 2 hrs. In kind it is functional. The procedure, abridged:
as §1

On to `NC(=O)[C@]12CC3CC(C1)[C@@H](NC(=O)N1CCN(c4ccc(N5CCN(S(=O)(=O)C6CC6)CC5)cn4)c4ccccc41)C(C3)C2`, for which the Papp in data set [1] worked out at 0.4 ×10⁻⁶ cm/s. The inhibition in vivo at 30 mg/kg was found to be 50% in the data set on Mus musculus [2] and 75% with Mus musculus [3]. The IC50 against Cytochrome P450 3A4 is more than 30000 nM; in data set [6], 8 nM; in data set [7], 9 nM. The Stability came out at 31% with Liver microsomes [4], 1% in the data set with Liver microsomes [5] and 18% in the data set with Liver. Also, the inhibition in vivo at 3 mg/kg in the data set with Mus musculus [8] and with Mus musculus [9] was more than 50% throughout.
With `CS(=O)(=O)N1CCN(c2ccc(N3CCN(C(=O)N[C@H]4C5CC6CC4C[C@](C(N)=O)(C6)C5)c4ccccc43)cc2)CC1`, the Papp in data set [1] stood at 3 ×10⁻⁶ cm/s. Further, the results for the inhibition in vivo at 30 mg/kg in the data set with Mus musculus [2] and with Mus musculus [3] were 30% and 55%, respectively. For the same compound, the figures for the IC50 (on Cytochrome P450 3A4; in data set [6]; in data set [7]) were more than 10000 nM, 5 nM and 24 nM, respectively. Moreover, the Stability came to 26% in the data set on Liver microsomes [4], 3% in the data set on Liver microsomes [5] and 22% in the data set with Liver.
Take `COc1ccc(-c2cnc(N3CCN(C(=O)N4CCC(c5cn[nH]c5)C4)c4ccccc43)nc2)cc1` (centres undefined): the values for the IC50 (against Cytochrome P450 3A4; in data set [10]; in data set [7]) were less than 300 nM, more than 10000 nM and 600 nM, respectively. For the same compound, the values for the inhibition in vivo at 30 mg/kg with Mus musculus [11] and in the data set with Mus musculus [12] were 70% and 90%, respectively.
For `CS(=O)(=O)N1CCN(c2ccc(N3CCN(C(=O)N[C@H]4C5CC6CC4C[C@](O)(C6)C5)c4ccccc43)nc2)CC1`, the Papp in data set [1] was 7.9 ×10⁻⁶ cm/s. Besides, the inhibition in vivo at 30 mg/kg was 20% with Mus musculus [2] and 47% in the data set on Mus musculus [3]. The concentration for half-maximal inhibition (IC50) on Cytochrome P450 3A4 was more than 30000 nM; in [6] it was 2 nM; in [7], 16 nM. Further, the Stability in the data set on Liver microsomes [4] stood at 12%; with Liver microsomes [5], 12%; with Liver, 18%.
Consider `CC(C)(C)N1CCN(c2ccc(N3CCN(C(=O)N[C@H]4C5CC6CC4C[C@](O)(C6)C5)c4ccccc43)nc2)CC1`, for which the Papp in data set [1] is 3.4 ×10⁻⁶ cm/s. The inhibition in vivo at 30 mg/kg with Mus musculus [2] was found to be 20%; in the data set with Mus musculus [3] it was 55%. Besides, the Stability in the data set with Liver microsomes [4] came out at 20%; in the data set on Liver microsomes [5], 14%; in the data set on Liver, 6%. Also, the IC50 amounted to 8 nM in data set [6] and 18 nM in data set [7].
Consider `CC(=O)N1CCN(c2ccc(N3CCN(C(=O)N[C@H]4C5CC6CC4C[C@](O)(C6)C5)c4ccccc43)nc2)CC1`, for which the Papp in data set [1] worked out at 1 ×10⁻⁶ cm/s. For the same compound, the inhibition in vivo at 30 mg/kg with Mus musculus [2] and in the data set with Mus musculus [3] was 0% each time. Moreover, the 50% inhibitory concentration (IC50) at Cytochrome P450 3A4 was more than 30000 nM; in data set [7], 65 nM. Besides, the figures for the Stability in the data set with Liver microsomes [4], with Liver microsomes [5] and in the data set on Liver were 18%, 5% and 14%, respectively.
As to `COc1ccc(-c2cnc(N3CCN(C(=O)N[C@H]4C5CC6CC4C[C@](C(N)=O)(C6)C5)c4ccccc43)nc2)cc1`, the Papp in data set [1] stood at 18.2 ×10⁻⁶ cm/s. The results for the IC50 (at Cytochrome P450 3A4; in [6]; in data set [7]) were more than 10000 nM, 36 nM and 70 nM, respectively. Moreover, the figures for the Stability in the data set on Liver microsomes [4], with Liver microsomes [5] and with Liver were 32%, 49% and 27%, respectively.
Turning to `CS(=O)(=O)N1CCN(c2ccc(N3CCN(C(=O)N[C@H]4C5CC6CC4C[C@](O)(C6)C5)c4ccccc43)cc2)CC1`, the Papp in [1] was 19.4 ×10⁻⁶ cm/s. Also, the inhibition in vivo at 30 mg/kg is 55% with Mus musculus [2] and 80% in the data set with Mus musculus [3]. Also, the IC50 against Cytochrome P450 3A4 is more than 10000 nM; in data set [6], 1 nM; in data set [7], 114 nM. The Stability is 17% with Liver microsomes [4], 2% in the data set with Liver microsomes [5] and 9% in the data set with Liver.
As to `COc1ccc(-c2cnc(N3CCN(C(=O)N[C@H]4C5CC6CC4C[C@](OC(N)=O)(C6)C5)c4ccccc43)nc2)cc1`, the values for the IC50 (against Cytochrome P450 3A4; in data set [6]; in data set [7]) were more than 10000 nM, 5 nM and 100 nM, respectively. In addition, the Stability with Liver microsomes [4] was found to be 70%; with Liver microsomes [5], 89%; in the data set on Liver, 96%.
Take `CS(=O)(=O)N1CCN(c2cnc(N3CCN(C(=O)N[C@H]4C5CC6CC4C[C@](O)(C6)C5)c4ccccc43)nc2)CC1`: the Papp in data set [1] is 0.7 ×10⁻⁶ cm/s. In addition, the inhibition in vivo at 30 mg/kg stood at 0% in the data set with Mus musculus [2] and 30% in the data set with Mus musculus [3]. For the same compound, the IC50 against Cytochrome P450 3A4 was more than 10000 nM; in data set [6], 1 nM; in data set [7], 28 nM. In addition, the Stability worked out at 24% in the data set with Liver microsomes [4], 9% in the data set on Liver microsomes [5] and 18% in the data set on Liver.
Turning to `O=C(N[C@H]1C2CC3CC1C[C@](O)(C3)C2)N1CCN(c2ccc(N3CCN(S(=O)(=O)C4CC4)CC3)cn2)c2ccccc21`, the Papp in data set [1] came out at 9.8 ×10⁻⁶ cm/s. Moreover, the inhibition in vivo at 30 mg/kg is 40% in the data set with Mus musculus [2] and 65% in the data set with Mus musculus [3]. Also, the IC50 was more than 10000 nM at Cytochrome P450 3A4, 21 nM in data set [6] and 21 nM in data set [7]. Further, the Stability is 23% with Liver microsomes [4], 9% in the data set on Liver microsomes [5] and 22% in the data set with Liver.
As to `COc1ccc(-c2cnc(N3CCN(C(=O)N[C@H]4C5CC6CC4C[C@](O)(C6)C5)c4ccccc43)nc2)cc1`, the Papp in data set [1] came to 24.8 ×10⁻⁶ cm/s. Moreover, the inhibition in vivo at 10 mg/kg in the data set on Mus musculus [13] is 30%; with Mus musculus [14] it was 40%. Also, the IC50 is more than 10000 nM against Cytochrome P450 3A4, 15 nM in data set [6] and 110 nM in data set [7]. For the same compound, the Stability turned out to be 33% with Liver microsomes [4], 41% in the data set on Liver microsomes [5] and 21% with Liver.
